According to ChEMBL document CHEMBL3868591, “Melokhanines A-J, Bioactive Monoterpenoid Indole Alkaloids with Diverse Skeletons from Melodinus khasianus” (J Nat Prod, 2016):
Converted amounts (≈) assume the structure as drawn.

Legend:
Pseudomonas aeruginosa = experiment: Antibacterial activity against Pseudomonas aeruginosa ATCC 27853 after 24 hrs by broth microdilution method; format: functional
In short: (§1)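 MIC determined by broth microdilution, three independent replicates. Strains used were P. aeruginosa ATCC 27853, E. faecalis ATCC 10541, E. coli ATCC 11775, S. aureus […] and K. pneumoniae ATCC 13883. Cefotaxime served as positive control.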

Enterococcus faecalis = experiment: Antibacterial activity against Enterococcus faecalis ATCC 10541 after 24 hrs by broth microdilution method; format: functional; in short: as §1
Escherichia coli = experiment: Antibacterial activity against Escherichia coli ATCC 11775 after 24 hrs by broth microdilution method; format: functional; in short: as §1
Staphylococcus aureus = experiment: Antibacterial activity against Staphylococcus aureus […] after 24 hrs by broth microdilution method; format: functional; in short: as §1
Klebsiella pneumoniae = experiment: Antibacterial activity against Klebsiella pneumoniae ATCC 13883 after 24 hrs by broth microdilution method; format: functional; in short: as §1
[1] = Cytotoxicity against human HL60 cells after 48 hrs by MTT assay; format: functional, cell-based; details: HL-60, 48 h
In short: (§2)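 MTT read-out. Each cell line was exposed in triplicate to a range of concentrations for 48 h, with cisplatin as positive control.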

[2] = Cytotoxicity against human A549 cells after 48 hrs by MTT assay; format: functional, cell-based; details: A549, 48 h; in short: as §2
[3] = Cytotoxicity against human SW480 cells after 48 hrs by MTT assay; format: functional, cell-based; details: SW480, 48 h; in short: as §2
[4] = Cytotoxicity against human MCF7 cells after 48 hrs by MTT assay; format: functional, cell-based; details: MCF7, 48 h; in short: as §2
[5] = Cytotoxicity against human SMMC7721 cells after 48 hrs by MTT assay; format: functional, cell-based; details: SMMC-7721, 48 h; in short: as §2
[6] = Antifungal activity against Microsporum ferrugineum CBS 457.80 after 48 hrs by broth microdilution method; format: functional
In short: (§3)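 Dermatophyte MICs obtained by broth microdilution in three independent replicates, with griseofulvin as positive control.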

Microsporum canis = experiment: Antifungal activity against Microsporum canis CBS 113480 after 48 hrs by broth microdilution method; format: functional; details: CBS 113480, 48 h; in short: as §3
[7] = Antifungal activity against Trichophyton mentagrophytes ATCC 4439 after 48 hrs by broth microdilution method; format: functional; in short: as §3
[8] = Antifungal activity against Trichophyton ajelloi E1501 after 48 hrs by broth microdilution method; format: functional; details: Arthroderma uncinatum; in short: as §3
[9] = Antifungal activity against Trichophyton terrestre after 48 hrs by broth microdilution method; format: functional; in short: as §3
[10] = Antifungal activity against Epidermophyton floccosum CBS 566.94 after 48 hrs by broth microdilution method; format: functional; in short: as §3
Nannizzia gypsea = experiment: Antifungal activity against Microsporum gypseum CBS 118893 after 48 hrs by broth microdilution method; format: functional; details: CBS 118893, 48 h; in short: as §3
[11] = DSM 30083 = JCM 1649 = ATCC 11775, 24 h

Compound | MIC (Pseudomonas aeruginosa; ATCC 27853, 24 h) [µM] | MIC (Enterococcus faecalis; ATCC 10541, 24 h) [µM] | MIC (Escherichia coli; [11]) [µM] | MIC (Staphylococcus aureus) [µM] | MIC (Klebsiella pneumoniae; ATCC 13883, 24 h) [µM] | IC50 [1] [µM] | IC50 [2] [µM] | IC50 [3] [µM] | IC50 [4] [µM] | IC50 [5] [µM] | other results
CC[C@]12CCCn3c(C=O)cc(c31)-c1ccccc1NC(=O)CC2 [RHAZINAL] | 2 (≈ 0.645 µg/mL) | 19 (≈ 6.13 µg/mL) | > 150 | > 150 | 77 (≈ 24.8 µg/mL) | – | – | – | – | – | –
CCO[C@@H]1C[C@@]2(CC)CCCN3CC[C@]4(C(=O)c5ccccc5N14)[C@H]32 | 4 (≈ 1.36 µg/mL) | 147 (≈ 50 µg/mL) | 147 (≈ 50 µg/mL) | > 150 | > 150 | > 40 | > 40 | > 40 | > 40 | > 40 | –
COC1=CC(=O)C[C@@H](C)[C@]12Oc1c(Cl)c(OC)cc(OC)c1C2=O [GRISEOFULVIN] | – | – | – | – | – | – | – | – | – | – | MIC [6]: 35 µM (≈ 12.3 µg/mL); MIC (Microsporum canis): 18 µM (≈ 6.35 µg/mL); MIC [7]: 18 µM (≈ 6.35 µg/mL); MIC [8]: 71 µM (≈ 25 µg/mL); MIC [9]: 35 µM (≈ 12.3 µg/mL); MIC [10]: 9 µM (≈ 3.17 µg/mL); MIC (Nannizzia gypsea): 9 µM (≈ 3.17 µg/mL)
CC[C@@]12CCCN3C(=O)C=C(c4ccccc4NC(=O)CC1)[C@]32O | 5 (≈ 1.63 µg/mL) | 2 (≈ 0.653 µg/mL) | > 150 | > 150 | > 150 | – | – | – | – | – | –
CC[C@@]12CCCN3C(=O)C[C@H]4c5cc(O)ccc5N(C(=O)CC1)C432 (some centres undefined) | 19 (≈ 6.2 µg/mL) | 19 (≈ 6.2 µg/mL) | 76 (≈ 24.8 µg/mL) | 19 (≈ 6.2 µg/mL) | > 150 | – | – | – | – | – | –
C/C=C1/CN2CCc3c([nH]c4ccccc34)[C@@H]2C[C@@H]1[C@H](CO)C(=O)OC | 2 (≈ 0.709 µg/mL) | 18 (≈ 6.38 µg/mL) | > 150 | > 150 | > 150 | – | – | – | – | – | –
CC[C@@]12CCCN3CC[C@]4(C(=O)c5ccccc5N4[C@@H](OC)[C@H]1O)[C@H]32 | 18 (≈ 6.16 µg/mL) | 73 (≈ 25 µg/mL) | 73 (≈ 25 µg/mL) | > 150 | > 150 | > 40 | > 40 | > 40 | > 40 | > 40 | –
CC[C@]12C=Cn3c4c(c5ccccc53)CCN(CCC1)[C@@H]42 | 22 (≈ 6.12 µg/mL) | 22 (≈ 6.12 µg/mL) | > 150 | > 150 | > 150 | – | – | – | – | – | –
CC[C@]12CCCN(CC[C@]3(O)C(=O)Nc4ccccc43)[C@H]1OCC2 | 19 (≈ 6.28 µg/mL) | 75 (≈ 24.8 µg/mL) | 19 (≈ 6.28 µg/mL) | 75 (≈ 24.8 µg/mL) | 150 (≈ 49.6 µg/mL) | > 40 | > 40 | > 40 | > 40 | > 40 | MIC [6]: 75 µM (≈ 24.8 µg/mL); MIC (Microsporum canis): 38 µM (≈ 12.6 µg/mL); MIC [7]: 150 µM (≈ 49.6 µg/mL); MIC [8]: 150 µM (≈ 49.6 µg/mL); MIC [9]: > 150 µM; MIC [10]: 150 µM (≈ 49.6 µg/mL); MIC (Nannizzia gypsea): 150 µM (≈ 49.6 µg/mL)
CC[C@]12C=CN3c4ccccc4C(=O)[C@]34CCN(CCC1)[C@H]24 | 2 (≈ 0.589 µg/mL) | 42 (≈ 12.4 µg/mL) | > 150 | > 150 | > 150 | > 40 | > 40 | > 40 | > 40 | > 40 | –
CC[C@@]12CCCN3CC[C@@H](c4ccccc4NC(=O)CC1)[C@]32O | 5 (≈ 1.57 µg/mL) | 39 (≈ 12.3 µg/mL) | > 150 | > 150 | > 150 | > 40 | > 40 | > 40 | > 40 | > 40 | –
CC[C@@H]1CN2CC[C@]34c5ccccc5-n5c3c(cc(C(N)=O)c5=O)[C@H]1C[C@H]24 [LEUCONICINE A] | 2 (≈ 0.723 µg/mL) | > 150 | > 150 | > 150 | 69 (≈ 24.9 µg/mL) | – | – | – | – | – | –
CO/N=C(\C(=O)N[C@@H]1C(=O)N2C(C(=O)O)=C(COC(C)=O)CS[C@H]12)c1csc(N)n1 [CEFOTAXIME] | 0.4 (≈ 0.182 µg/mL) | 0.4 (≈ 0.182 µg/mL) | 1.7 (≈ 0.774 µg/mL) | 0.4 (≈ 0.182 µg/mL) | 1.7 (≈ 0.774 µg/mL) | – | – | – | – | – | –
CC[C@@H]1CN2CC[C@]34c5ccccc5-n5c3c(cc(C(=O)O)c5=O)[C@H]1C[C@H]24 [MELODININE C] | 4 (≈ 1.45 µg/mL) | > 150 | > 150 | > 150 | 69 (≈ 25 µg/mL) | – | – | – | – | – | –
CC[C@@]12CCCN3CC[C@]4(C(=O)c5ccccc5N4[C@H](OC)C1)[C@H]32 | 5 (≈ 1.63 µg/mL) | 5 (≈ 1.63 µg/mL) | 150 (≈ 49 µg/mL) | > 150 | > 150 | > 40 | > 40 | > 40 | > 40 | > 40 | –
CCC1=CN2CC[C@]34c5ccccc5-n5c3c(cc(C(=O)OC)c5=O)[C@H]1C[C@H]24 | 2 (≈ 0.749 µg/mL) | 66 (≈ 24.7 µg/mL) | 66 (≈ 24.7 µg/mL) | > 150 | 133 (≈ 49.8 µg/mL) | – | – | – | – | – | –
CC[C@@]12CCCN3CC[C@@]4(O)c5ccccc5N(C(=O)CC1)[C@]324 | 2 (≈ 0.625 µg/mL) | > 150 | > 150 | > 150 | > 150 | – | – | – | – | – | –
RAUWOLFIA SERPENTINA | – | – | – | > 150 | – | – | – | – | – | – | MIC (Pseudomonas aeruginosa): 4 µM; MIC (Enterococcus faecalis): 71 µM; MIC (Escherichia coli; DSM 30083 = JCM 1649 = ATCC 11775): 142 µM; MIC (Klebsiella pneumoniae): > 150 µM
CC[C@@]12CCCN3CCc4c(n(c5ccccc45)C(=O)C1)[C@H]32 | 5 (≈ 1.47 µg/mL) | 2 (≈ 0.589 µg/mL) | 85 (≈ 25 µg/mL) | > 150 | > 150 | – | – | – | – | – | –
CC[C@@]12CCCN3CC[C@]4(C(=O)c5ccccc5N4C(=O)C1)[C@H]32 | 2 (≈ 0.621 µg/mL) | 5 (≈ 1.55 µg/mL) | > 150 | > 150 | > 150 | > 40 | > 40 | > 40 | > 40 | > 40 | –
CO[C@H]1CCN2CCc3c([nH]c4ccccc34)[C@@]3(C(=O)O)CCC=C1[C@H]23 | 4 (≈ 1.41 µg/mL) | 71 (≈ 25 µg/mL) | 71 (≈ 25 µg/mL) | > 150 | > 150 | > 40 | > 40 | > 40 | > 40 | > 40 | –
CC[C@@]12CCCN3CC[C@]4(C(=O)c5ccccc5N4[C@@H](OC)C1)[C@H]32 | 19 (≈ 6.2 µg/mL) | 150 (≈ 49 µg/mL) | 75 (≈ 24.5 µg/mL) | > 150 | > 150 | > 40 | > 40 | > 40 | > 40 | > 40 | –
CC[C@@]12CCCN3CC[C@]4(C(=O)c5ccccc5N4[C@@H](O)[C@H]1O)[C@H]32 | 19 (≈ 6.24 µg/mL) | 75 (≈ 24.6 µg/mL) | 150 (≈ 49.3 µg/mL) | > 150 | 150 (≈ 49.3 µg/mL) | > 40 | > 40 | > 40 | > 40 | > 40 | –
